Common to all, as to format: functional
One experiment relates to Staphylococcus aureus. Kind of experiment: Antibacterial activity against Staphylococcus aureus ATCC 25923 after 18 to 24 hrs by serial plate dilution method.
For the next experiment, the system named is Streptococcus pyogenes. Kind of experiment: Antibacterial activity against Streptococcus pyogenes after 18 to 24 hrs by serial plate dilution method.
A further experiment concerns Pseudomonas aeruginosa. Kind of experiment: Antibacterial activity against Pseudomonas aeruginosa ATCC 27853 after 18 to 24 hrs by […].
The next experiment concerns Klebsiella pneumoniae. Kind of experiment: Antibacterial activity against Klebsiella pneumoniae after 18 to 24 hrs by […].
The next experiment relates to Escherichia coli. Kind of experiment: Antibacterial activity against Escherichia coli ATCC 25922 after 18 to 24 hrs by […].
Experiment [1] deals with Mycobacterium tuberculosis. Kind of experiment: Antimycobacterial activity against Mycobacterium tuberculosis H37Rv ATCC 27294 after 7 days by resazurin method. Particulars: H37Rv ATCC 27294, 168 h. The method in brief:
(§1)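 H37Rv was grown in Middlebrook 7H9 broth with 10% OADC, diluted to McFarland 2 in the same medium, and added to fresh medium in 96-well plates with compound. Compounds were tested at 1, 10 and 100. The dye turned pink in controls after […] at 37 °C.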
In general terms: The colour change of resazurin is a common sign of viable cells or microbes.

Experiment [2] has as its system Mycolicibacterium smegmatis. Kind of experiment: Antimycobacterial activity against Mycobacterium smegmatis ATCC 19420 after 7 days by resazurin method. The note with it: ATCC 19420, 168 h. The method in brief:
(§2)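 MIC was determined by resazurin microplate assay. Resazurin turns from blue to pink when reduced by viable cells, and wells with no colour change were scored as inhibited. Isoniazid and rifampicin were reference drugs.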

The test system of experiment [3] is Mycolicibacterium fortuitum. Kind of experiment: Antimycobacterial activity against Mycobacterium fortuitum ATCC 19542 after 7 days by resazurin method. The note with it: ATCC 19542, 168 h. The method in brief: as §2
The subject of experiment [4] is Mycobacterium tuberculosis. Kind of experiment: Antimycobacterial activity against Mycobacterium tuberculosis H37Rv ATCC 27294 assessed as inhibition of bacterial growth at 1 to 100 ug/ml after 7 days by resazurin method. The method in brief:
as §1

As usually defined, the MIC is the lowest concentration found to suppress growth. The low end stands for inhibition by little substance, the high end for a need for much substance.

Values after ≈ are worked out from the molar mass of the structure shown.

Consider `COc1ccc2nc(C)cc(-n3cc(CNC(=O)C4CC4)nn3)c2c1`, for which the MIC in the experiment on Staphylococcus aureus was determined as 0.4 µg/mL (≈ 1.19 µM); in the experiment on Streptococcus pyogenes, 0.4 µg/mL (≈ 1.19 µM); against Pseudomonas aeruginosa, 1.6 µg/mL (≈ 4.74 µM); with Klebsiella pneumoniae it was 0.2 µg/mL (≈ 0.593 µM); with Escherichia coli, 0.4 µg/mL (≈ 1.19 µM); in experiment [1], 1 µg/mL (≈ 2.96 µM). The MIC in [2] and in [3] was 100 µg/mL (≈ 296 µM) each time. In addition, in experiment [4], the “inhibition (INH)” value was 90%.
For the compound `COc1ccc2nc(C)cc(-n3cc(CNC(=O)c4ccccc4Cl)nn3)c2c1`, the MIC in the experiment on Staphylococcus aureus came out at 1.6 µg/mL (≈ 3.92 µM); against Streptococcus pyogenes it was 3.12 µg/mL (≈ 7.65 µM); in the experiment with Pseudomonas aeruginosa it was 6.25 µg/mL (≈ 15.3 µM); against Klebsiella pneumoniae, 3.12 µg/mL (≈ 7.65 µM); in the experiment with Escherichia coli, 3.12 µg/mL (≈ 7.65 µM); in [1] it was 10 µg/mL (≈ 24.5 µM). Moreover, the MIC in [2] and in experiment [3] was 100 µg/mL (≈ 245 µM) each time. Besides, the “inhibition (INH)” value in [4] was determined as 80%.
On to `COc1ccc2nc(C)cc(-n3cc(CNC(=O)C4CCC4)nn3)c2c1`, for which the MIC in the experiment with Staphylococcus aureus was determined as 1.6 µg/mL (≈ 4.55 µM); against Streptococcus pyogenes, 0.8 µg/mL (≈ 2.28 µM); against Pseudomonas aeruginosa, 0.8 µg/mL (≈ 2.28 µM); in the experiment on Klebsiella pneumoniae, 1.6 µg/mL (≈ 4.55 µM); with Escherichia coli it was 1.6 µg/mL (≈ 4.55 µM); in experiment [1] it was 10 µg/mL (≈ 28.5 µM). In addition, the MIC in [2] and in [3] was 100 µg/mL (≈ 285 µM) in each case. Further, the “inhibition (INH)” value in experiment [4] is recorded as 85%.
For the compound `COc1ccc2nc(C)cc(-n3cc(CNS(=O)(=O)c4ccc(F)cc4)nn3)c2c1`, the MIC with Staphylococcus aureus came to 0.4 µg/mL (≈ 0.936 µM); in the experiment with Streptococcus pyogenes, 0.4 µg/mL (≈ 0.936 µM); against Pseudomonas aeruginosa it was 0.8 µg/mL (≈ 1.87 µM); in the experiment on Klebsiella pneumoniae it was 3.12 µg/mL (≈ 7.3 µM); against Escherichia coli, 3.12 µg/mL (≈ 7.3 µM); in experiment [1], 1 µg/mL (≈ 2.34 µM). The MIC in experiment [2] and in [3] was 100 µg/mL (≈ 234 µM) throughout. In addition, the “inhibition (INH)” value in experiment [4] worked out at 85%.
For the compound `COc1ccc2nc(C)cc(-n3cc(CNS(=O)(=O)c4ccccc4C(F)(F)F)nn3)c2c1`, the minimal inhibitory concentration (MIC) is 0.8 µg/mL (≈ 1.68 µM) against Staphylococcus aureus; 0.4 µg/mL (≈ 0.838 µM) with Streptococcus pyogenes; 0.4 µg/mL (≈ 0.838 µM) with Pseudomonas aeruginosa; 0.4 µg/mL (≈ 0.838 µM) against Klebsiella pneumoniae; 0.2 µg/mL (≈ 0.419 µM) in the experiment on Escherichia coli; 1 µg/mL (≈ 2.09 µM) in experiment [1]. Also, the MIC in [2] turned out to be 100 µg/mL (≈ 209 µM); in experiment [3], 10 µg/mL (≈ 20.9 µM). For the same compound, the “inhibition (INH)” value in [4] amounted to 90%.
Regarding `COc1ccc2nc(C)cc(-n3cc(CN4CCN(C(=O)c5ccccc5F)CC4)nn3)c2c1`, the MIC against Staphylococcus aureus worked out at 0.8 µg/mL (≈ 1.74 µM); against Streptococcus pyogenes it was 0.4 µg/mL (≈ 0.869 µM); with Pseudomonas aeruginosa it was 3.12 µg/mL (≈ 6.78 µM); in the experiment with Klebsiella pneumoniae, 1.6 µg/mL (≈ 3.47 µM); in the experiment with Escherichia coli, 1.6 µg/mL (≈ 3.47 µM); in [1], 1 µg/mL (≈ 2.17 µM). In addition, the MIC in [2] was 5 µg/mL (≈ 10.9 µM); in [3], 100 µg/mL (≈ 217 µM). Further, the “inhibition (INH)” value in [4] is given as 90%.
With `COc1ccc2nc(C)cc(-n3cc(CNC(=O)c4ccccc4F)nn3)c2c1`, the minimal inhibitory concentration (MIC) was 0.8 µg/mL (≈ 2.04 µM) in the experiment on Staphylococcus aureus; 0.2 µg/mL (≈ 0.511 µM) in the experiment on Streptococcus pyogenes; 0.4 µg/mL (≈ 1.02 µM) with Pseudomonas aeruginosa; 0.2 µg/mL (≈ 0.511 µM) with Klebsiella pneumoniae; 0.4 µg/mL (≈ 1.02 µM) in the experiment with Escherichia coli; 1 µg/mL (≈ 2.55 µM) in [1]. The MIC in experiment [2] and in [3] was 100 µg/mL (≈ 255 µM) throughout. The “inhibition (INH)” value in experiment [4] was 90%.
On to `COc1ccc2nc(C)cc(-n3cc(CN4CCN(C(=O)c5ccc(F)cc5)CC4)nn3)c2c1`, for which the minimum inhibitory concentration (MIC) came out at 0.8 µg/mL (≈ 1.74 µM) in the experiment on Staphylococcus aureus; 0.4 µg/mL (≈ 0.869 µM) against Streptococcus pyogenes; 1.6 µg/mL (≈ 3.47 µM) in the experiment with Pseudomonas aeruginosa; 0.8 µg/mL (≈ 1.74 µM) against Klebsiella pneumoniae; 0.8 µg/mL (≈ 1.74 µM) in the experiment with Escherichia coli; 1 µg/mL (≈ 2.17 µM) in [1]. For the same compound, the results for the MIC in experiment [2] and in experiment [3] were 1 µg/mL (≈ 2.17 µM) and 10 µg/mL (≈ 21.7 µM), respectively. Also, the “inhibition (INH)” value in experiment [4] was determined as 90%.

The values above are taken from ChEMBL document CHEMBL1781906, “New quinolin-4-yl-1,2,3-triazoles carrying amides, sulphonamides and amidopiperazines as potential antitubercular agents” (2011).
